According to ChEMBL document CHEMBL3352430, “4-Aminopyridyl-based CYP51 inhibitors as anti-Trypanosoma cruzi drug leads with improved pharmacokinetic profile and in vivo potency” (J Med Chem, 2014):
Calls of active or inactive are those of the source. The calls are words filed in the database; no cut-off is given here.

Columns and labels:
Intestine [1] = assay: Drug uptake in mouse intestine at 50 mg/kg, po in 20% HP-beta-CD measured at 8 hrs post dose; type: ADME, organism-based; parameters: dose 50 mg/kg, route oral; conditions: in vivo
Outline: (§1)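 Female Swiss Webster mice, 8 weeks old, given a single 50 mg/kg oral gavage dose in 20% HPβCD or 20% Kolliphor. Tissues taken from three mice at 2 and 8 h post dose. Homogenized by probe sonication in PBS (1:4 w/v), protein precipitated with acetonitrile, and compound measured by LC-MS/MS in μM.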

Liver [2] = assay: Drug uptake in mouse liver at 50 mg/kg, po in 20% Kolliphor measured at 8 hrs post dose; type: ADME, organism-based; parameters: dose 50 mg/kg, route oral; conditions: in vivo; outline: as §1
Lung [3] = assay: Drug uptake in mouse lung at 50 mg/kg, po in 20% Kolliphor measured at 8 hrs post dose; type: ADME, organism-based; parameters: dose 50 mg/kg, route oral; conditions: in vivo; outline: as §1
Heart [4] = assay: Drug uptake in mouse heart at 50 mg/kg, po in 20% Kolliphor measured at 8 hrs post dose; type: ADME, organism-based; parameters: dose 50 mg/kg, route oral; conditions: in vivo; outline: as §1
[5] = Drug uptake in mouse fat at 50 mg/kg, po in 20% Kolliphor measured at 8 hrs post dose; type: ADME, organism-based, Adipose tissue; parameters: dose 50 mg/kg, route oral; conditions: in vivo; outline: as §1
[6] = Drug uptake in mouse skeletal muscle at 50 mg/kg, po in 20% Kolliphor measured at 8 hrs post dose; type: ADME, organism-based, Muscle tissue; parameters: dose 50 mg/kg, route oral; conditions: in vivo; outline: as §1
Liver [7] = assay: Drug uptake in mouse liver at 50 mg/kg, po in 20% HP-beta-CD measured at 8 hrs post dose; type: ADME, organism-based; parameters: dose 50 mg/kg, route oral; conditions: in vivo; outline: as §1
Lung [8] = assay: Drug uptake in mouse lung at 50 mg/kg, po in 20% HP-beta-CD measured at 8 hrs post dose; type: ADME, organism-based; parameters: dose 50 mg/kg, route oral; conditions: in vivo; outline: as §1
Heart [9] = assay: Drug uptake in mouse heart at 50 mg/kg, po in 20% HP-beta-CD measured at 8 hrs post dose; type: ADME, organism-based; parameters: dose 50 mg/kg, route oral; conditions: in vivo; outline: as §1
[10] = Drug uptake in mouse fat at 50 mg/kg, po in 20% HP-beta-CD measured at 8 hrs post dose; type: ADME, organism-based, Adipose tissue; parameters: dose 50 mg/kg, route oral; conditions: in vivo; outline: as §1
[11] = Drug uptake in mouse skeletal muscle at 50 mg/kg, po in 20% HP-beta-CD measured at 8 hrs post dose; type: ADME, organism-based, Muscle tissue; parameters: dose 50 mg/kg, route oral; conditions: in vivo; outline: as §1
Trypanosoma cruzi [12] = assay: Antitrypanosomal activity against Trypanosoma cruzi Y luc infected in mouse assessed as inhibition of parasitemia at 50 mg/kg, po bid in 20% HP-beta-CD administered for 4 consecutive days starting on day 3 of infection measured on day 7 post infection relative to vehicle-treated control; type: functional, organism-based; parameters: dose 50 mg/kg
Outline: (§2)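 Female Swiss Webster mice, 8 weeks old, infected ip with 10^5 T. cruzi Y luc trypomastigotes. Only mice with detectable luminescence on day 3 were treated. Compound given by oral gavage bid for four days, as a suspension in 20% HPβCD or a solution in 20% Kolliphor, five mice per group. Vehicle group and benznidazole 50 mg/kg served as controls. On day 7, mice were injected ip with 150 mg/kg d-luciferin and imaged after 5 min under isoflurane. Percent inhibition calculated against untreated mice; two-tailed paired t test.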

Trypanosoma cruzi [13] = assay: Antitrypanosomal activity against Trypanosoma cruzi Y luc infected in mouse assessed as inhibition of parasitemia at 25 mg/kg, po bid in 20% HP-beta-CD administered for 4 consecutive days starting on day 3 of infection measured on day 7 post infection relative to vehicle-treated control; type: functional, organism-based; parameters: dose 25 mg/kg; outline: as §2
Mus musculus [14] = assay: Toxicity in mouse assessed as weight loss at 12.5 to 50 mg/kg, po bid in 20% HP-beta-CD; type: organism-based; parameters: dose 12.5-50 mg/kg, route oral; conditions: in vivo
Outline: (§3)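 Mice in the four-day oral treatment study were given compound bid by gavage in 20% HPβCD or 20% Kolliphor. They were watched for weight loss, mobility problems and changes in appearance throughout dosing.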

Mus musculus [15] = assay: Toxicity in mouse assessed as mobility issues at 12.5 to 50 mg/kg, po bid in 20% HP-beta-CD; type: organism-based; parameters: dose 12.5-50 mg/kg, route oral; conditions: in vivo; outline: as §3
Mus musculus [16] = assay: Toxicity in mouse assessed as change in appearance at 12.5 to 50 mg/kg, po bid in 20% HP-beta-CD; type: organism-based; parameters: dose 12.5-50 mg/kg, route oral; conditions: in vivo; outline: as §3
Mus musculus [17] = assay: Toxicity in mouse assessed as weight loss at 12.5 to 50 mg/kg, po bid in 20% Kolliphor; type: organism-based; parameters: dose 12.5-50 mg/kg, route oral; conditions: in vivo; outline: as §3
Mus musculus [18] = assay: Toxicity in mouse assessed as mobility issues at 12.5 to 50 mg/kg, po bid in 20% Kolliphor; type: organism-based; parameters: dose 12.5-50 mg/kg, route oral; conditions: in vivo; outline: as §3
Mus musculus [19] = assay: Toxicity in mouse assessed as change in appearance at 12.5 to 50 mg/kg, po bid in 20% Kolliphor; type: organism-based; parameters: dose 12.5-50 mg/kg, route oral; conditions: in vivo; outline: as §3
[20] = target: Sterol 14-alpha demethylase (Trypanosoma cruzi (strain CL Brener), UniProt Q7Z1V1); assay: Binding affinity to Trypanosoma cruzi CYP51 by UV-vis titration method; conditions: read-out: Kd(app)
Trypanosoma cruzi [21] = assay: Antitrypanosomal activity against Trypanosoma cruzi Y luc infected in mouse assessed as inhibition of parasitemia at 25 mg/kg, po bid in 20% Kolliphor administered for 4 consecutive days starting on day 3 of infection measured on day 7 post infection relative to vehicle-treated control; type: functional; outline: as §2
Trypanosoma cruzi [22] = assay: Antitrypanosomal activity against Trypanosoma cruzi Y luc infected in mouse assessed as inhibition of parasitemia at 50 mg/kg, po bid in 20% Kolliphor administered for 4 consecutive days starting on day 3 of infection measured on day 7 post infection relative to vehicle-treated control; type: functional; outline: as §2
Liver microsome [23] = assay: Half life in human liver microsomes; type: ADME
Liver microsome [24] = assay: Half life in rat liver microsomes; type: ADME
Liver [25] = assay: Half life in mouse liver microsomes; type: ADME
Cytochrome P450 1A2 = target: T1, Cytochrome P450 1A2 (Homo sapiens, UniProt P05177); assay: Inhibition of CYP1A2 in human liver microsomes at 1 uM; type: ADME
T1 sequence (P05177 whole entry): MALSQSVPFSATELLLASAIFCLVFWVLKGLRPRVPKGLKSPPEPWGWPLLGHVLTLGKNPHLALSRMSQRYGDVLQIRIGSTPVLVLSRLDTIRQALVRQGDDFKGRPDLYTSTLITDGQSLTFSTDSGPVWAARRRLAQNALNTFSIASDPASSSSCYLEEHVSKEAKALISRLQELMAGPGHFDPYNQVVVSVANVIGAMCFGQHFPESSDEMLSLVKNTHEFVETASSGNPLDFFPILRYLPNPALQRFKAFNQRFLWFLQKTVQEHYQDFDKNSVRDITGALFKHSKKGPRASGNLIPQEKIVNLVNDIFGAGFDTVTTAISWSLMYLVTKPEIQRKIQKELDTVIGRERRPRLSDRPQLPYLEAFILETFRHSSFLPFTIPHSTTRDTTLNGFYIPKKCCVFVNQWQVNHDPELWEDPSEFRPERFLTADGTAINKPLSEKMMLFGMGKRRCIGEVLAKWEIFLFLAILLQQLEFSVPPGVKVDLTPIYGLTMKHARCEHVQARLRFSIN

Cytochrome P450 2C9 = Cytochrome P450 2C9 (Homo sapiens, UniProt P11712); assay: Inhibition of CYP2C9 in human liver microsomes at 1 uM; type: ADME
Cytochrome P450 2D6 = Cytochrome P450 2D6 (Homo sapiens, UniProt P10635); assay: Inhibition of CYP2D6 in human liver microsomes at 1 uM; type: ADME
Cytochrome P450 3A4 = Cytochrome P450 3A4 (Homo sapiens, UniProt P08684); assay: Inhibition of CYP3A4 in human liver microsomes at 1 uM; type: ADME
Trypanosoma cruzi [26] = assay: Antitrypanosomal activity against Trypanosoma cruzi amastigotes infected in mouse C2C12 cells after 72 hrs by DAPI staining method; type: functional, organism-based; conditions: C2C12, 72 h
C2C12 = assay: Cytotoxicity against mouse C2C12 cells up to 10 uM; type: cell-based
Outline: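 Mouse C2C12 myoblasts infected with T. cruzi CA-I/72, then exposed at 24 h postinfection to compound at 10 μM down to 5 pM in 5-fold steps for 72 h at 37 °C. Cells fixed in paraformaldehyde, stained with DAPI and scored by automated imaging. Triplicate wells; uninfected and infected untreated wells as controls.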

[27] = Half life in mouse at 50 mg/kg, po in 20% Kolliphor; type: ADME, organism-based; parameters: dose 50 mg/kg, route oral; conditions: in vivo
Outline: (§4)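 Female Swiss Webster mice, 8 weeks old, given one oral gavage dose of 50 mg/kg as a 10 mg/mL preparation in the named vehicle (20% HPβCD suspension or 20% Kolliphor). Plasma sampled at about 0.25, 0.5, 1, 2, 4, 6, 8, 12 and 24 h, n = 3 per time point. Protein precipitated with 5 volumes acetonitrile, filtered, then LC-MS/MS. Values are averages of three mice.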

[28] = Half life in mouse at 50 mg/kg, po in 20% HP-beta-CD; type: ADME, organism-based; parameters: dose 50 mg/kg, route oral; conditions: in vivo; outline: as §4
[29] = Tmax in mouse at 50 mg/kg, po in 20% Kolliphor; type: ADME, organism-based; parameters: dose 50 mg/kg, route oral; conditions: in vivo; outline: as §4
[30] = Tmax in mouse at 50 mg/kg, po in 20% HP-beta-CD; type: ADME, organism-based; parameters: dose 50 mg/kg, route oral; conditions: in vivo; outline: as §4
[31] = Cmax in mouse at 50 mg/kg, po in 20% Kolliphor; type: ADME, organism-based; parameters: dose 50 mg/kg, route oral; conditions: in vivo; outline: as §4
[32] = Cmax in mouse at 50 mg/kg, po in 20% HP-beta-CD; type: ADME, organism-based; parameters: dose 50 mg/kg, route oral; conditions: in vivo; outline: as §4
[33] = AUClast in mouse at 50 mg/kg, po in 20% Kolliphor; type: ADME, organism-based; parameters: time 0 - last, dose 50 mg/kg, route oral; conditions: plasma; outline: as §4
Mus musculus [34] = assay: AUClast in mouse at 50 mg/kg, po in 20% HP-beta-CD; type: ADME, organism-based, Plasma; parameters: time 0 - last, dose 50 mg/kg, route oral; conditions: in vivo; outline: as §4
[35] = Clearance in mouse at 50 mg/kg, po in 20% Kolliphor; type: ADME, organism-based; parameters: dose 50 mg/kg, route oral; conditions: in vivo; outline: as §4
Intestine [36] = assay: Drug uptake in mouse intestine at 50 mg/kg, po in 20% Kolliphor measured at 8 hrs post dose; type: ADME, organism-based; parameters: dose 50 mg/kg, route oral; conditions: in vivo; outline: as §1

Sequence of Sterol 14-alpha demethylase (Q7Z1V1 whole entry): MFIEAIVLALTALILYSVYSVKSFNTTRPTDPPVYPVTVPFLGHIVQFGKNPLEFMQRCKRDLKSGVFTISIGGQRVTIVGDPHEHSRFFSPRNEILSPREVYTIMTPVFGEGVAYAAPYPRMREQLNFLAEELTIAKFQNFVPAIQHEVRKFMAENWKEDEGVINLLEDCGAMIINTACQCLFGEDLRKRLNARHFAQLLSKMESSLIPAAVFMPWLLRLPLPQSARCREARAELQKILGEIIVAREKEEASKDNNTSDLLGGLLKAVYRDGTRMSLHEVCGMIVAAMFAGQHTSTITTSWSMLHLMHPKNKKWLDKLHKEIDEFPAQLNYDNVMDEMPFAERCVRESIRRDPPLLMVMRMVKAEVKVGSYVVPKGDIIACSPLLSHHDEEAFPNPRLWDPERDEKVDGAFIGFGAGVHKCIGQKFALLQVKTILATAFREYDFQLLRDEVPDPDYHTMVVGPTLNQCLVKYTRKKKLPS
Sequence of Cytochrome P450 3A4 (P08684 whole entry): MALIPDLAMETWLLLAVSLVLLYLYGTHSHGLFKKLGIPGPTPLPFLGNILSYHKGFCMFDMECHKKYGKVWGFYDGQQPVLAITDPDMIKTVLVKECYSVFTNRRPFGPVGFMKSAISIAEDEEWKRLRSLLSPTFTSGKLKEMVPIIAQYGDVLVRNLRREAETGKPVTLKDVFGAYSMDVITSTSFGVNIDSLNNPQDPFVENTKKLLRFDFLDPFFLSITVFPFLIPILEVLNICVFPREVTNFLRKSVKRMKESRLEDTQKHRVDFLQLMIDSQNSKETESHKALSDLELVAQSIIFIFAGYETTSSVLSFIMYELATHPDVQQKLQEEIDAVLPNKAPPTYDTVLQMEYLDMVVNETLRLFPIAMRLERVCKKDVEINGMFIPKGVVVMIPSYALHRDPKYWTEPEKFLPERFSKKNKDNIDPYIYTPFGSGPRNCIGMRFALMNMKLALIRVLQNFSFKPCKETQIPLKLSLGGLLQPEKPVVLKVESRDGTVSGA
Sequence of Cytochrome P450 2C9 (P11712 whole entry): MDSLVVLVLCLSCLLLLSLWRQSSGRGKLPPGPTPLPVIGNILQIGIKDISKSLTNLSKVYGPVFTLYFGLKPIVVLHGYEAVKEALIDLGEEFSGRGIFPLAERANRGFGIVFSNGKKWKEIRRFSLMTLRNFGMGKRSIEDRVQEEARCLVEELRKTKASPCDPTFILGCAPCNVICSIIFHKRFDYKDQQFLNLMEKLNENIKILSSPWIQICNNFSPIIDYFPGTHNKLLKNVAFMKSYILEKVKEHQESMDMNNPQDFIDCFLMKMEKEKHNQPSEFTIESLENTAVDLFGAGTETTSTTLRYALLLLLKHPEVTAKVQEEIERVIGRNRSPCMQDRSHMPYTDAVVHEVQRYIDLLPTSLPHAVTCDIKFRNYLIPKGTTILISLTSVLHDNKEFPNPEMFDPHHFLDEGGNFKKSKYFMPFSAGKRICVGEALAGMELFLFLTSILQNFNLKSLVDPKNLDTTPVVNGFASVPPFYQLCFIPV
Sequence of Cytochrome P450 2D6 (P10635 whole entry): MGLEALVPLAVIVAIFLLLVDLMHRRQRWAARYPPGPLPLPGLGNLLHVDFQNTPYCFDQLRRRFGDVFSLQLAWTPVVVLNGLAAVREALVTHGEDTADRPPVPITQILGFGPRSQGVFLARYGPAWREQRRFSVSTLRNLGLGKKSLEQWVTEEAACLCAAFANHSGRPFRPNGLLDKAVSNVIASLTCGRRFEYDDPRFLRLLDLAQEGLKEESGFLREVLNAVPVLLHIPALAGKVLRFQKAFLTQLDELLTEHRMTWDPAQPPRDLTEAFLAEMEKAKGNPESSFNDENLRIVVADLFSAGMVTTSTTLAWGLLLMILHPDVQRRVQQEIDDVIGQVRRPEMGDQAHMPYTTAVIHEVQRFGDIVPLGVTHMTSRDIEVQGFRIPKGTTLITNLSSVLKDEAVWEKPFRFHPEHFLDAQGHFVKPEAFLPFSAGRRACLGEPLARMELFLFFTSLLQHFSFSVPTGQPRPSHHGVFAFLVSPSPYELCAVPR

SMILES: O=C(N[C@H](Cc1c[nH]c2ccccc12)C(=O)Nc1ccncc1)c1ccc(-c2cc(C(F)(F)F)ccc2F)cc1F
- Drug uptake (Intestine [1]): Active
- Drug uptake (Liver [2]): Active
- Drug uptake (Lung [3]): Active
- Drug uptake (Heart [4]): Active
- Drug uptake [5]: Active
- Drug uptake [6]: Active
- Drug uptake (Liver [7]): Active
- Drug uptake (Lung [8]): Active
- Drug uptake (Heart [9]): Active
- Drug uptake [10]: Active
- Drug uptake [11]: Active
- inhibition (Trypanosoma cruzi [12]): Active
- inhibition (Trypanosoma cruzi [13]): Active
- Activity (Mus musculus [14]): Non-toxic
- Activity (Mus musculus [15]): Non-toxic
- Activity (Mus musculus [16]): Non-toxic
- Activity (Mus musculus [17]): Non-toxic
- Activity (Mus musculus [18]): Non-toxic
- Activity (Mus musculus [19]): Non-toxic
- Kd [20]: 12 nM
- inhibition in vivo at 25 mg/kg (Trypanosoma cruzi [21]): 63.3%
- inhibition in vivo at 50 mg/kg (Trypanosoma cruzi [22]): 91.3%
- t1/2 (Liver microsome [23]): 0.417 h
- t1/2 (Liver microsome [24]): 0.3 h
- t1/2 (Liver [25]): 0.817 h
- inhibition (INH) (Cytochrome P450 1A2): -5%
- inhibition (INH) (Cytochrome P450 2C9): 90%
- inhibition (INH) (Cytochrome P450 2D6): 21%
- inhibition (INH) (Cytochrome P450 3A4): 27%
- EC50 (Trypanosoma cruzi [26]): 21 nM
- Activity (C2C12): Non-toxic
- half-life [27]: 3.76 h
- half-life [28]: 4.87 h
- Tmax [29]: 2.33 h
- Tmax [30]: 2 h
- Cmax [31]: 13.6 µM
- Cmax [32]: 1.02 µM
- AUC(0-t) [33]: 106 µM·h
- AUClast (Mus musculus [34]): 4.55 µM·h
- CL/F [35]: 14.1 mL/min/kg
- Drug uptake (Intestine [36]): Active
